From ChEMBL document CHEMBL1152868, “Activation of aldehyde dehydrogenase-2 reduces ischemic damage to the heart” (Science, 2008)
Activity calls are given as the source filed them. The calls are words filed in the database; no cut-off is given here.

Tests used:
[1] = molecular target: T1, Aldehyde dehydrogenase, mitochondrial (Rattus norvegicus) (UniProt P11884); assay: Induction of ALDH2 activity in langendorff perfused ischemic Wistar rat heart homogenate assessed as NADH level in per mg of protein at 1 uM after 10 mins by spectrophotometry; format: tissue-based
T1 sequence (whole entry): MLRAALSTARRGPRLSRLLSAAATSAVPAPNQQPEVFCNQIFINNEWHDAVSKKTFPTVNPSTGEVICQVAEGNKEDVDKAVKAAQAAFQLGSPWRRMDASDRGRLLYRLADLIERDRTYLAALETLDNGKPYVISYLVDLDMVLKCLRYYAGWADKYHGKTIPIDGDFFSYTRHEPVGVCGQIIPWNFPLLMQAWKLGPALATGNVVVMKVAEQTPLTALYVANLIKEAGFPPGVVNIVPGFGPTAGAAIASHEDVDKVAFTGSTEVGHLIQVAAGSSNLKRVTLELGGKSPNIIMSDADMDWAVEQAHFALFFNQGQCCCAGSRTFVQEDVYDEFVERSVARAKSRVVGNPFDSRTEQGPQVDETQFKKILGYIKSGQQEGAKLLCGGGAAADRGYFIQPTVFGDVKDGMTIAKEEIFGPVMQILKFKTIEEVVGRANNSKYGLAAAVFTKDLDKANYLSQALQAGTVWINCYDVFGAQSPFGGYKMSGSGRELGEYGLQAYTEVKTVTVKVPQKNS
Outline: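 Rat hearts on a Langendorff apparatus perfused with oxygenated Krebs-Henseleit buffer containing 1μM εPKC agonist peptide for 10 min, then subjected to ischemia; ALDH activity measured in heart homogenates.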

Heart [2] = assay: Cardiac protection in Langendorff perfused ischemic Wistar rat heart assessed as reduction of infarct size at 1 uM for 10 mins by TTC staining; format: functional; set-up: scale not given: the % may be the effect or the level left
Rattus norvegicus [3] = assay: Reduction of cardiac damage in acute myocardial infarction Wistar rat model assessed as decrease in myocardial infarction at 8.5 mg/kg treated 5 mins before ischemia by TTC staining; format: functional, Myocardium; set-up: scale not given: the % may be the effect or the level left
Outline: (§1)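 In vivo: 8.5 mg/kg injected into left ventricle five minutes before ischemia; 35 min ischemia then 60 min reperfusion; infarct size of left ventricular free wall expressed as percent, n=7.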

Rattus norvegicus [4] = assay: Toxicity in Wistar rat assessed as histopathology at 6 mg/kg/day for 1 week; format: organism-based; conditions: in vivo, 168 h
Rattus norvegicus [5] = assay: Toxicity in Wistar rat assessed as blood parameters at 6 mg/kg/day for 1 week; format: organism-based; conditions: in vivo, 168 h
Rattus norvegicus [6] = assay: Induction of cell-stress in Wistar rat heart assessed as JNK activation at 8.5 mg/kg after 5 mind by Western blot analysis; format: functional, organism-based; set-up: dose 8.5 mg/kg
Rattus norvegicus [7] = assay: Induction of cell-stress in Wistar rat heart assessed as JNK activation at 8.5 mg/kg after ischemia followed by reperfusion by occluding left anterior descending coronary artery ligation for 35 mins by Western blot analysis; format: functional, organism-based; set-up: dose 8.5 mg/kg
Outline: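 In vivo rat model: 8.5 mg/kg given into the left ventricle five minutes before 35 min ischemia, followed by 60 min reperfusion.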

[8] = molecular target: T2, Aldehyde dehydrogenase, mitochondrial (Homo sapiens) (UniProt P05091); assay: Activation of human ALDH2 assessed as phosphorylated enzyme at 20 uM in absence of rat PKCepsilon by spectrophotometry
T2 sequence (whole entry): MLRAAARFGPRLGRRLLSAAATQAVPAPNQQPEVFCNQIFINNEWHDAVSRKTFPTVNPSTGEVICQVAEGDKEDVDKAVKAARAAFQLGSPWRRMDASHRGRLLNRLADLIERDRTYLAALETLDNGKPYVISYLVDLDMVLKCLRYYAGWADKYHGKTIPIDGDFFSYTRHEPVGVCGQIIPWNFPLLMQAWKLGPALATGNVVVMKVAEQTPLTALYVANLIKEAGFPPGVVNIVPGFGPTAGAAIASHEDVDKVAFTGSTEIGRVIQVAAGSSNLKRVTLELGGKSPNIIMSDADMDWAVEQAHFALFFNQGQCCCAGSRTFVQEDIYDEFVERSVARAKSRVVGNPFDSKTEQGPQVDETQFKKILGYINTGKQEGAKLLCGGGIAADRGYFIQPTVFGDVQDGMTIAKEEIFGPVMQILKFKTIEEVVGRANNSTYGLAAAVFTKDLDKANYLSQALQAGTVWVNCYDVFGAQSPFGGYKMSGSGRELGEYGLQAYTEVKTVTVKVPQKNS

[9] = molecular target: T2, Aldehyde dehydrogenase, mitochondrial (Homo sapiens); assay: Activation of human ALDH2 assessed as phosphorylated enzyme at 20 uM in presence of rat PKCepsilon by spectrophotometry
[10] = Effect on alcohol dehydrogenase 1 activity at 100 uM
[11] = molecular target: T3, Aldehyde dehydrogenase 1A1 (Homo sapiens) (UniProt P00352); assay: Effect on human recombinant his-tagged cytosolic ALDH1A1 activity expressed in Escherichia coli BL21 cells at 100 uM
T3 sequence (whole entry): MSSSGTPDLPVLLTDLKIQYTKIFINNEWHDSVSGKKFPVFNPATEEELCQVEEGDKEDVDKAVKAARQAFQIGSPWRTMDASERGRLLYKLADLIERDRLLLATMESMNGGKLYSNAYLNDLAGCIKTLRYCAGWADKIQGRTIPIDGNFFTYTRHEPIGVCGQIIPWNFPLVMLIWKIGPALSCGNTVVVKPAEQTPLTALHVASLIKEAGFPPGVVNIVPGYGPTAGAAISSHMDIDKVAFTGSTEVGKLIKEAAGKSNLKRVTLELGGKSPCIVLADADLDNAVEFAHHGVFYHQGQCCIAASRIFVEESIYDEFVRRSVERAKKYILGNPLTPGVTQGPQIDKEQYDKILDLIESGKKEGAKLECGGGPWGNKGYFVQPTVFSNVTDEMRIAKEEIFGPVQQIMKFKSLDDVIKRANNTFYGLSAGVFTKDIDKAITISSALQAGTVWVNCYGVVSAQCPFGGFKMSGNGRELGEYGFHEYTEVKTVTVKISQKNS

[12] = molecular target: T4, Aldehyde dehydrogenase X, mitochondrial (Homo sapiens) (UniProt P30837); assay: Effect on human recombinant his-tagged mitochondrial ALDH5 activity expressed in Escherichia coli BL21 cells at 100 uM
T4 sequence (whole entry): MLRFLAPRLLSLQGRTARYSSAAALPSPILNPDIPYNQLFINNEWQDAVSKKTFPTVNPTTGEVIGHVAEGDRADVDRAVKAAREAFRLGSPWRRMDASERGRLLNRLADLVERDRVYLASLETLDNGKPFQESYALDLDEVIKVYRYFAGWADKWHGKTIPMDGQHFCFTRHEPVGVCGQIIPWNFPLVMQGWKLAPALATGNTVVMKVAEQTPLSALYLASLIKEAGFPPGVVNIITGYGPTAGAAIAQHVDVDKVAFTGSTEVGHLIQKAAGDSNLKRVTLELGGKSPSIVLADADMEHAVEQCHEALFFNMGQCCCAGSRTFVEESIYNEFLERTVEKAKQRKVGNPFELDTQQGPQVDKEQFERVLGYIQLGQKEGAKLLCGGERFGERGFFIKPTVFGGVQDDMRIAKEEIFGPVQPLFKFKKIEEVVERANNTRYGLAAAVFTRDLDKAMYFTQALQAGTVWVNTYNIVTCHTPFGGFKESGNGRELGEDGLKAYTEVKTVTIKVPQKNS

BL21 [13] = assay: Increase in human recombinant ALDH2*2 E487K mutant activity expressed in Escherichia coli BL21 cells
Outline: (§2)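 Recombinant human ALDH2 proteins (wild type, heterozygous and homozygous mutant forms), 20μg each, assayed for enzymatic activity with 100 μM activator present; activity expressed as percent of untreated control; n=3.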

BL21 [14] = assay: Increase in human recombinant ALDH2*1/*2 E487K mutant heterotetramer activity expressed in Escherichia coli BL21 cells using wild type and mutant allele; outline: as §2
[15] = molecular target: T2, Aldehyde dehydrogenase, mitochondrial (Homo sapiens); assay: Increase in wild type human recombinant ALDH2*1/*1 homotetramer activity expressed in Escherichia coli BL21 cells using wild type allele relative to basal activity; outline: as §2
BL21 [16] = assay: Activation of human recombinant ALDH2*2 E487K mutant expressed Escherichia coli BL21 cells at 10 uM relative to control
[17] = molecular target: T2, Aldehyde dehydrogenase, mitochondrial (Homo sapiens); assay: Activation of wild type human recombinant ALDH2*1 expressed Escherichia coli BL21 cells at 10 uM relative to control
Heart [18] = assay: Ex vivo cardiac protection in Langendorff perfused Wistar rat heart assessed decrease in myocardial infarct size at 20 uM treated […] ischemia followed by 60 mins reperfusion by TTC staining; format: functional; set-up: scale not given: the % may be the effect or the level left
Outline: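 Langendorff-perfused rat hearts pretreated 10 min with 20 μM drug or vehicle, then 35 min ischemia and 60 min reperfusion. Infarct size assessed by TTC staining of cross-sectional slices; n=7 hearts per group.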

Heart [19] = assay: Ex vivo cardiac protection in Langendorff perfused Wistar rat heart assessed decrease of CPK release at 20 uM treated 35 mins before ischemia followed by 60 mins reperfusion; format: functional; set-up: scale not given: the % may be the effect or the level left
Rattus norvegicus [20] = assay: Reduction of cardiac damage in acute myocardial infarction Wistar rat model assessed as decrease in infarct size at 8.5 mg/kg treated before left anterior descending coronary artery ligation measured after 35 mins of ischemia followed by 60 mins reperfusion by TTC staining; format: functional, Myocardium; set-up: scale not given: the % may be the effect or the level left; outline: as §1
Rattus norvegicus [21] = assay: Cardiac protection in Wistar rat assessed as decrease in infarct size at 5 ug/min/kg for 13 hrs prolonged treatment terminated 3 hrs before ischemia; format: functional; set-up: scale not given: the % may be the effect or the level left

H-HDAPIGYD-OH
Activity [1]: 3.2 µmol/min
Activity (Heart [2]): 23%

O=C(NCc1ccc2c(c1)OCO2)c1c(Cl)cccc1Cl
Activity (Rattus norvegicus [3]): 60%
Activity (Rattus norvegicus [4]): Non-toxic
Activity (Rattus norvegicus [5]): Non-toxic
Activity (Rattus norvegicus [6]): inactive
Activity (Rattus norvegicus [7]): inactive
Activity [8]: 90%
Activity [9]: 100%
Activity [10]: inactive
Activity [11]: inactive
Activity [12]: inactive
fold change (FC) (BL21 [13]): 11
fold change (FC) (BL21 [14]): 2.2
fold change (FC) [15]: 2.1
Activity (BL21 [16]): 900%
Activity [17]: 65%
Activity (Heart [18]): 26%
Activity (Heart [19]): 24%
Activity (Rattus norvegicus [20]): 43%

O=[N+]([O-])OCC(CO[N+](=O)[O-])O[N+](=O)[O-] [NITROGLYCERIN]
Activity (Rattus norvegicus [21]): 33%

O=C(NCc1ccc2c(c1)OCO2)c1c(F)cccc1F
Activity (BL21 [16]): 330%
Activity [17]: 41%

O=C(NCc1ccc2c(c1)OCO2)c1ccccc1Br
Activity (BL21 [16]): 550%
Activity [17]: 56%
